Measurements reported in ChEMBL document CHEMBL3621107, “Ring fusion strategy for synthesis and lead optimization of sulfur-substituted anthra[1,2-c][1,2,5]thiadiazole-6,11-dione derivatives as promising scaffold of antitumor agents” (Eur J Med Chem, 2015).

How the values were obtained:
[1] = test system: M14; assay: Cytotoxicity against human M14 cells assessed as cell growth at 10 uM after 48 hrs by SRB assay relative to control; format: functional; conditions: M14, 48 h, read-out: Activity
Outline: (§1)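 First-stage NCI-60 screen by the NCI Developmental Therapeutics Program. Each compound was tested once at a single concentration of 10 μM against the 60-cell-line panel. Growth percentage was reported for each cell line.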

[2] = test system: SK-MEL-28; assay: Cytotoxicity against human SK-MEL-28 cells assessed as cell growth at 10 uM after 48 hrs by SRB assay relative to control; format: functional; conditions: SK-MEL-28, 48 h, read-out: Activity
Outline: (§2)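 First-stage NCI DTP one-dose screen against the 60 human tumour cell line panel. Compounds were tested at a single 10 μM level, and results are given as growth percentage.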

[3] = test system: UACC-257; assay: Cytotoxicity against human UACC257 cells assessed as cell growth at 10 uM after 48 hrs by SRB assay relative to control; format: functional; conditions: UACC-257, 48 h, read-out: Activity
Outline: (§3)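 NCI-60 one-dose screen run by NCI DTP: each cell line exposed to a single 10 µM dose, and percentage growth recorded against untreated growth.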

[4] = test system: OVCAR-8; assay: Cytotoxicity against human OVCAR8 cells assessed as cell growth at 10 uM after 48 hrs by SRB assay relative to control; format: functional; conditions: OVCAR-8, 48 h, read-out: Activity; outline: as §2
[5] = test system: SK-OV-3; assay: Cytotoxicity against human SKOV3 cells assessed as cell growth at 10 uM after 48 hrs by SRB assay relative to control; format: functional; conditions: SK-OV-3, 48 h, read-out: Activity; outline: as §2
[6] = test system: A498; assay: Cytotoxicity against human A498 cells assessed as cell growth at 10 uM after 48 hrs by SRB assay relative to control; format: functional; conditions: A498, 48 h, read-out: Activity; outline: as §1
[7] = test system: SN12C; assay: Cytotoxicity against human SN12C cells assessed as cell growth at 10 uM after 48 hrs by SRB assay relative to control; format: functional; conditions: read-out: Activity; outline: as §2
[8] = test system: UO-31; assay: Cytotoxicity against human UO31 cells assessed as cell growth at 10 uM after 48 hrs by SRB assay relative to control; format: functional; conditions: UO-31, 48 h, read-out: Activity; outline: as §3
[9] = test system: PC-3; assay: Cytotoxicity against human PC3 cells assessed as cell growth at 10 uM after 48 hrs by SRB assay relative to control; format: functional; conditions: PC-3, 48 h, read-out: Activity; outline: as §2
[10] = test system: DU-145; assay: Cytotoxicity against human DU145 cells assessed as cell growth at 10 uM after 48 hrs by SRB assay relative to control; format: functional; conditions: DU-145, 48 h, read-out: Activity; outline: as §1
[11] = test system: MCF7; assay: Cytotoxicity against human MCF7 cells assessed as cell growth at 10 uM after 48 hrs by SRB assay relative to control; format: functional; conditions: MCF7, 48 h, read-out: Activity; outline: as §1
[12] = test system: BT-549; assay: Cytotoxicity against human BT549 cells assessed as cell growth at 10 uM after 48 hrs by SRB assay relative to control; format: functional; conditions: BT-549, 48 h, read-out: Activity; outline: as §1
[13] = test system: PC-3; assay: Cytotoxicity against human PC3 cells after 48 hrs by SRB assay; format: functional, cell-based; conditions: PC-3, 48 h
Outline: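 Second-stage NCI-60 panel run by the NCI Developmental Therapeutics Program, covering nine tumour subpanels. Five concentrations were tested: 0.01, 0.1, 1, 10 and 100 μM. Percentage growth at each level was plotted against log10 drug concentration. GI50, TGI and LC50 were read from these dose-response curves. Subpanel MID values were divided into the full-panel MID to give selectivity ratios.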

[14] = test system: DU-145; assay: Cytotoxicity against human DU145 cells after 72 hrs by MTT assay; format: functional, cell-based; conditions: DU-145, 72 h
Outline: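 DU-145 cells grown in RPMI-1640 with 5% heat-inactivated fetal calf serum at 37 °C, 5% CO2. About 2×10^3 cells per well were seeded and incubated for 24 h. Compounds were dissolved in DMSO freshly and diluted into medium (vehicle 0.1% DMSO), then cells were exposed for 72 h. MTT was added for 3 h at 37 °C and absorbance read at 570 nm.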

[15] = test system: K562; assay: Cytotoxicity against human K562 cells assessed as cell growth at 10 uM after 48 hrs by SRB assay relative to control; format: functional; conditions: K562, 48 h, read-out: Activity; outline: as §1
[16] = test system: RPMI-8226; assay: Cytotoxicity against human RPMI8226 cells assessed as cell growth at 10 uM after 48 hrs by SRB assay relative to control; format: functional; conditions: RPMI-8226, 48 h, read-out: Activity; outline: as §2
[17] = test system: SR; assay: Cytotoxicity against human SR cells assessed as cell growth at 10 uM after 48 hrs by SRB assay relative to control; format: functional; conditions: read-out: Activity; outline: as §3
[18] = test system: A549; assay: Cytotoxicity against human A549 cells assessed as cell growth at 10 uM after 48 hrs by SRB assay relative to control; format: functional; conditions: A549, 48 h, read-out: Activity; outline: as §1
[19] = test system: HOP-62; assay: Cytotoxicity against human HOP62 cells assessed as cell growth at 10 uM after 48 hrs by SRB assay relative to control; format: functional; conditions: HOP-62, 48 h, read-out: Activity; outline: as §1
[20] = test system: HOP-92; assay: Cytotoxicity against human HOP92 cells assessed as cell growth at 10 uM after 48 hrs by SRB assay relative to control; format: functional; conditions: HOP-92, 48 h, read-out: Activity; outline: as §1
[21] = test system: NCI-H226; assay: Cytotoxicity against human NCI-H226 cells assessed as cell growth at 10 uM after 48 hrs by SRB assay relative to control; format: functional; conditions: NCI-H226, 48 h, read-out: Activity; outline: as §2
[22] = test system: NCI-H23; assay: Cytotoxicity against human NCI-H23 cells assessed as cell growth at 10 uM after 48 hrs by SRB assay relative to control; format: functional; conditions: NCI-H23, 48 h, read-out: Activity; outline: as §2
[23] = test system: NCI-H522; assay: Cytotoxicity against human NCI-H522 cells assessed as cell growth at 10 uM after 48 hrs by SRB assay relative to control; format: functional; conditions: NCI-H522, 48 h, read-out: Activity; outline: as §2
[24] = test system: HCC 2998; assay: Cytotoxicity against human HCC2998 cells assessed as cell growth at 10 uM after 48 hrs by SRB assay relative to control; format: functional; conditions: HCC 2998, 48 h, read-out: Activity; outline: as §1
[25] = test system: HCT-116; assay: Cytotoxicity against human HCT116 cells assessed as cell growth at 10 uM after 48 hrs by SRB assay relative to control; format: functional; conditions: HCT-116, 48 h, read-out: Activity; outline: as §1
[26] = test system: KM12; assay: Cytotoxicity against human KM12 cells assessed as cell growth at 10 uM after 48 hrs by SRB assay relative to control; format: functional; conditions: KM12, 48 h, read-out: Activity; outline: as §1
[27] = test system: SF-539; assay: Cytotoxicity against human SF539 cells assessed as cell growth at 10 uM after 48 hrs by SRB assay relative to control; format: functional; conditions: SF-539, 48 h, read-out: Activity; outline: as §2
[28] = test system: SNB-19; assay: Cytotoxicity against human SNB19 cells assessed as cell growth at 10 uM after 48 hrs by SRB assay relative to control; format: functional; conditions: SNB-19, 48 h, read-out: Activity; outline: as §3
[29] = test system: U-251; assay: Cytotoxicity against human U251 cells assessed as cell growth at 10 uM after 48 hrs by SRB assay relative to control; format: functional; conditions: U-251, 48 h, read-out: Activity; outline: as §3
[30] = test system: MDA-MB-435; assay: Cytotoxicity against human MDA-MB-435 cells assessed as cell growth at 10 uM after 48 hrs by SRB assay relative to control; format: functional; conditions: MDA-MB-435, 48 h, read-out: Activity; outline: as §2

| Structure (SMILES) | growth at 10 µM [1] | growth at 10 µM [2] | growth at 10 µM [3] | growth at 10 µM [4] | growth at 10 µM [7] | growth at 10 µM [8] | growth at 10 µM [9] | growth at 10 µM [10] | growth at 10 µM [11] | growth at 10 µM [12] | IC50 [13] | IC50 [14] | growth at 10 µM [15] | growth at 10 µM [16] | growth at 10 µM [17] | growth at 10 µM [18] | growth at 10 µM [19] | growth at 10 µM [21] | growth at 10 µM [22] | growth at 10 µM [23] | other results |
| --- | --- | --- | --- | --- | --- | --- | --- | --- | --- | --- | --- | --- | --- | --- | --- | --- | --- | --- | --- | --- | --- |
| O=C1c2ccccc2C(=O)c2c1cc(Sc1ccccc1)c1nsnc21 | 106% | 127% | 92.8% | 82.3% | 96.6% | 80.1% | 87.3% | 103% | 94.9% | 105% | > 15 µM | > 15 µM | 52% | 78.2% | 86.4% | 106% | 110% | 102% | 79.2% | 94.9% | growth at 10 µM [5]: 106%; growth at 10 µM [6]: 95%; growth at 10 µM [20]: 118%; growth at 10 µM [24]: 111%; growth at 10 µM [25]: 90.1%; growth at 10 µM [26]: 99.5%; growth at 10 µM [27]: 107%; growth at 10 µM [28]: 109%; growth at 10 µM [29]: 88.8% |
| Cc1cccc(C)c1Sc1cc2c(c3nsnc13)C(=O)c1ccccc1C2=O | 122% | 89.3% | 86.6% | 59% | 67.7% | 66.7% | 59.9% | 106% | 68.6% | 105% | 6.74 µM | 7.88 µM | 43.1% | 55.6% | 35.5% | 90.2% | 90% | 78.3% | 67.4% | 61.4% | growth at 10 µM [30]: 96.8%; growth at 10 µM [24]: 101%; growth at 10 µM [25]: 65%; growth at 10 µM [26]: 96%; growth at 10 µM [27]: 84.5%; growth at 10 µM [28]: 94.8%; growth at 10 µM [29]: 53.9% |
| O=C1c2ccccc2C(=O)c2c1cc(SCc1ccc(Cl)cc1)c1nsnc21 | 126% | 95.3% | 78.7% | 94.2% | 93.6% | 68.5% | 82.9% | 115% | 83% | 115% | > 15 µM | 7.51 µM | 67.5% | 86.8% | 63.7% | 101% | 89.2% | 82.1% | 82.1% | 82.6% | growth at 10 µM [24]: 103%; growth at 10 µM [25]: 115%; growth at 10 µM [26]: 105%; growth at 10 µM [27]: 98%; growth at 10 µM [28]: 104%; growth at 10 µM [29]: 94.4% |
